Columns and labels:
[1] = tested on: SK-Mel-2 cells; assay: Cellular uptake and distribution by confocal Raman microscopy of live cells; assay type: cell-based, Human; details: data not shown
[2] = Circular dichroism spectroscopy, secondary structure in water/TFE solutions; assay type: physicochemical; details: 40 μM peptide, 25 °C, CDPro (average of CONTINLL, SELCON3, CDSSTR)
How it was run: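 Stock 20 mM in water (pH 7), stored at 4°C for ≤10 days and quantified by A280 (ε280 = 11,000 M−1.cm−1). CD recorded in a 1 mm quartz cell over 180–250 nm at 100 nm/min with 1 s response, 40 μM peptide, 25 °C. Eight scans averaged and background-corrected for water/TFE. Fractions from the CDPro SP37A reference set.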

- α-helix structure (CD modeling) ([2]; 100% TFE): 25%
- Random coil character (CD modeling) ([2]; 100% water): 54%
- α-helix structure (CD modeling) ([2]; 100% water): 3%
- β-strand structure (CD modeling) ([2]; 100% water): 21%
SMILES: CC[C@H](C)[C@H](NC(=O)[C@H](CCCCN)NC(=O)[C@@H](NC(=O)[C@H](CCC(N)=O)NC(=O)[C@@H](N)CCCNC(=N)N)[C@@H](C)CC)C(=O)N[C@@H](Cc1c[nH]c2ccccc12)C(=O)N[C@@H](Cc1ccccc1)C(=O)N[C@@H](CCC(N)=O)C(=O)N[C@@H](CC(N)=O)C(=O)N[C@@H](CCCNC(=N)N)C(=O)N[C@@H](CCCNC(=N)N)C(=O)N[C@@H](CCSC)C(=O)N[C@@H](CCCCN)C(=O)N[C@@H](Cc1c[nH]c2ccccc12)C(=O)N[C@@H](CCCCN)C(=O)N[C@@H](CCCCN)C(N)=O [penetratin-Fh]
- Peptide uptake by cells at 4°C ([1]; 4°C, confocal Raman microscopy): did not observe peptide uptake
- Concentration dependence of the rate of accumulation in cell nuclei ([1]; range 25–300 μM, RT): only weakly dependent on concentration

— paper PMC2818876 (Journal of the American Chemical Society, 2010)
